High-throughput results deposited in PubChem by several laboratories.
Shown are actives, neighbours in structure and some others; about 2.4% of the full set was active somewhere.
m5-HT2A agonist – mouse Htr2a agonists via beta-arrestin recruitment, primary screen, cell-based, luminescence. 5-hydroxytryptamine receptor 2A (Mus musculus), P35363. CHO-K1 mHTR2A beta-arrestin complementation; percent of 30 µM serotonin response. activation, % at 7.6 µM. 0.66% of 360,000 active;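 active means activation above a run cutoff, the mean activation of all tested compounds plus 3 SD, cut at about 14% in these data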;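 further: 0% = plate median of compound wells and 100% = 30 µM serotonin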
SR-BI HDL uptake – inhibitors of SR-BI mediated HDL lipid uptake, primary screen, ldlA[mSR-BI] cells, fluorescence, single point. 0.96% of 320,000 active. inhibition, % at 12.5 µM. AID 488896, 2010. ldlA[mSR-BI] CHO cells, DiI-HDL uptake fluorescence, 3 h;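 active means mean replicate inhibition of at least 70% and a set share of replicates each scoring 70 or more; inconclusive means meets just one of the two criteria; inactive means fails both criteria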;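 further: 0% = median of neutral control wells and 100% = median of positive control wells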
Target sequence (Q61009 whole entry, looked up): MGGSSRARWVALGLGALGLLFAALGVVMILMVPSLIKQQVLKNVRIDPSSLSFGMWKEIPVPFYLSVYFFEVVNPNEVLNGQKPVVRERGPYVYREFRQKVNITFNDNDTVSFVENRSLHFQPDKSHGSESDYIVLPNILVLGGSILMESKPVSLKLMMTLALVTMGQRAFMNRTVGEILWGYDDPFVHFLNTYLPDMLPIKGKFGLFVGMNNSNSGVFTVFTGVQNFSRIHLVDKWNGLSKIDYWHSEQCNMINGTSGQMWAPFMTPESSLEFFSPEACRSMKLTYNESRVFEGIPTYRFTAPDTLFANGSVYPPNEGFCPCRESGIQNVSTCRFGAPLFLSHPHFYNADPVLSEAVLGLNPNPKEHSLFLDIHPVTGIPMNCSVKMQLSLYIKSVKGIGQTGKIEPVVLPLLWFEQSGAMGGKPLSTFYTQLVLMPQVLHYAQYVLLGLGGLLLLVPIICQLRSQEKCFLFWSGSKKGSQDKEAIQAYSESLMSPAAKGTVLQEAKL
Calb FLC – C. albicans growth inhibition with fluconazole, primary screen, CaCi-2 strain, Alamar Blue fluorescence; C. albicans CaCi-2 + fluconazole, 48 h; growth inhibition, % (concentration not given with the values); 0.57% of 300,000 active;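 active means growth inhibition above about 58% in most replicates, limit read from the data, passing the limit was not always enough; inconclusive means exactly half the replicates above a set limit; inactive means most replicates below a set limit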;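 further: all wells also contain fluconazole at 8 µg/ml as a sub-toxic cotreatment; 0% = median of DMSO wells and 100% = median of geldanamycin control wells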
Insulin prom up – insulin promoter activators in MIN6 cells, imaging, high-content screening, mouse beta cells | MIN6 insulin promoter-GFP reporter; stronger effect = higher value | z-score at 5 µM | 0.3% of 190,000 active | AID 1625, 2009;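 active means z-score above 3 at 5 µM with at least 500 cells counted in the well; inconclusive means wells under 500 cells, flagged as cytotoxic or low count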
SR-BI DiI-HDL act – activators of SR-BI mediated DiI-HDL uptake, primary screen, ldlA[mSR-BI] CHO cells, DiI fluorescence; 3 h; 100 = double the neutral-control signal; activation, % at 12.5 µM; 0.096% of 320,000 active; AID 504775, 2011;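 active means mean replicate activation of at least 60% and every replicate at or above 60%; inconclusive means mean or all-replicate condition met, but not both; inactive means mean below 60% and not all replicates reaching 60%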;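 further: 0% = median plate neutral-control signal and 100% = twice that signal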
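Assay system: CHO ldlA[mSR-BI] cells, LDL receptor-null, SR-BI overexpressing; medium: Ham's F12 with 0.5% BSA, HEPES 25 mM, pH 7.4; also added: DiI-HDL 10 µg/mL; timing: 3 h uptake period with compound, 37 °C; signal: DiI fluorescence, bottom read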
beta cell repl – inducers of MIN6 beta-cell proliferation, primary screen, ATP luminescence, uHTS; MIN6 cells proliferation, ATPlite luminescence, 48 h; cells starved in 0.2% serum; 100% = growth in 10% serum; 0.29% of 330,000 active; proliferation, % at 10 µM; AID 2380, 2010;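 active means compounds whose signal lies at least 3.5 SD above the mean of all wells on their plate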;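 further: 0% = DMSO-treated cells in low-serum medium and 100% = 10% serum control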
Active calls of the source: *; ? = inconclusive; nt = no result shown.

SMILES	m5-HT2A agonist	SR-BI HDL uptake	Calb FLC	Insulin prom up	SR-BI DiI-HDL act	beta cell repl
CSc1ncccc1C(=O)Nc1nc2c(C)cccc2s1	4	73*	3	0.39	-73	2
CC(C)C(NC(=O)c1c(F)cccc1F)C(=O)N1CCN(c2ncccn2)CC1 (configuration not stated)	-1	17	nt	nt	-17	-3
CC(=O)N(Cc1ccc(F)cc1)C1=C(NCCc2ccccc2)C(=O)c2ccccc2C1=O	-3	16	87*	-2.2	-16	0
COc1ccc(-c2ccc3c(c2)S(=O)(=O)c2cccc(C(=O)NCCOc4ccccc4)c2C3=O)cc1OC	10	73*	nt	nt	-73	-5
N#CCCSc1ccccc1NC(=O)c1ccc(S(=O)(=O)N2CCCC2)cc1	nt	nt	nt	0.27	nt	nt
COc1cccc(CNC(=O)Cc2csc(NC(=O)Nc3ccccc3OC)n2)c1	3	78*	-5	nt	-78	1
Cc1cccnc1Nc1nc(-c2ccc(O)cc2O)cs1	5	71*	-9	-1.1	-71	-2
CN(C(=O)COC(=O)c1ccc2c(c1)OCCO2)C1CCCCC1	-3	-2	nt	nt	2	1
COC(=O)c1sccc1NC(=O)c1cccc(OC)c1	0	13	-14	-0.63	-13	-2
CSc1cccc(N2CC(C(=O)N3CCN(S(=O)(=O)c4ccccc4Cl)CC3)CC2=O)c1 (configuration not stated)	-4	31	nt	nt	-31	1
S=C1NC2(CCCCC2)NN1c1ccccc1	-2	-24	78*	-0.22	24	0
COc1ccc2c(CN3CCN(c4ccc(Cl)c(Cl)c4)CC3)cc(=O)oc2c1	12	nt	nt	nt	nt	nt
CCn1c(C(=O)OC)cc2c1ccn2-c1ccc(F)cc1	-4	78*	-3	0.13	-78	0
COc1cccc2c(SCC(=O)N/N=C/c3ccc(O)c(O)c3)cc(C)nc12	-1	2	92*	0.62	-2	nt
CCC1(c2ccccc2)NC(=O)N(CC(=O)Nc2ccc(OC)nc2)C1=O (configuration not stated)	-5	-19	4	nt	19	1
COc1cc2sc3cc(NCc4ccc(C)o4)ccc3c(=O)c2cc1OC	-4	80*	nt	nt	-80	-5
COc1cccc(/C=N/Nc2ncnc3scc(-c4ccccc4)c23)c1O	-1	115*	109*	?	-115	-5
O=S(=O)(Nc1ccncc1)c1ccc(Cl)cc1	-8	-24	-13	-0.18	24	-2
O=c1[nH]n(Cc2ccccc2)c2ccccc12	1	-15	5	nt	15	-1
COCCNC(=O)CCCn1c(=O)c2cc(OC)c(OC)cc2n(CC(=O)NCCC2=CCCCC2)c1=O	2	-32	51*	-0.5	32	1
O=C(COC(=O)c1cc(S(=O)(=O)N2CCOCC2)ccc1F)Nc1ccccc1C(F)(F)F	2	nt	nt	nt	nt	nt
CCCCN(C(=O)c1ccc(N(C)S(=O)(=O)c2ccc(C)cc2)cc1)c1c(N)n(CC(C)C)c(=O)[nH]c1=O	-4	3	nt	nt	-3	nt
C[C@H](c1ccccc1)N1C[C@H](COCc2ccccc2)Oc2cc(N3CC[C@@H](O)C3)ccc2S1(=O)=O	0	nt	nt	nt	nt	nt
COc1ccc(Cl)c2sc(N3CCN(C(C)=O)CC3)nc12	6	13	-12	nt	-13	0
Cc1ccc(S(=O)(=O)Nc2ccc(=O)n(Cc3ccc(Cl)c(Cl)c3)c2)cc1	-4	-21	?	3.3*	21	-2
SMILES	m5-HT2A agonist	SR-BI HDL uptake	Calb FLC	Insulin prom up	SR-BI DiI-HDL act	beta cell repl
Cc1ccc(C(=O)Nc2sc3c(c2C(=O)NCc2ccco2)CCCC3)cc1	0	67	nt	nt	-67	0
CCN(C(=O)COC(=O)c1ccccc1NCc1ccco1)c1c(N)n(Cc2ccccc2)c(=O)[nH]c1=O	1	73*	nt	nt	-73	nt
O=C(Nc1cccc(Cl)c1)Nc1nc(-c2ccccc2)cs1	-3	76*	-19	-0.22	-76	-4
COc1ccc(C(=O)Nc2nc(CC(=O)NCCc3cccc(OC)c3)cs2)cc1	7	73*	5	nt	-73	-2
COc1cc2c(cc1OC)CN(c1ccc3ccccc3n1)CC2	-10	76*	18	nt	-76	-2
Cc1c(C(=O)OCC(C)C)[nH]c2c1C(=O)CC(c1ccco1)C2 (configuration not stated)	-4	66	-1	nt	-66	-6
CS(=O)(=O)N1CCN(c2ccccc2NC(=O)c2cc3ccccc3o2)CC1	1	75*	10	nt	-75	1
CN1C(=O)Cc2cc(S(=O)(=O)N3CCN(c4cccc(Cl)c4)CC3)ccc21	3	-7	1	nt	7	-1
O=C(NC1CCC(O)CC1)c1cc(-c2ccc(Cl)cc2)nc2ccccc12 (configuration not stated)	9	77*	nt	nt	-77	-4
CC1=C(C(=O)OCC(Cl)(Cl)Cl)N2C(=O)C(NC(=O)Cc3ccccc3)C2SC1 (configuration not stated)	5	78*	-6	0.62	-78	2
C=CCCC(=O)N1C[C@@H](CO)[C@@H](NC)C[C@H]1c1ccccc1Br	-3	nt	nt	nt	nt	nt
C=CCNC(=S)NNC(=O)COc1ccc2cc(Br)ccc2c1	16*	18	-40	-0.95	-18	-4
O=C(Nc1ccc(N2CCCCC2)cc1)c1ccc([N+](=O)[O-])o1	-9	24	16	nt	-24	0
Cc1ccc(C)c(N2CCN(C(=S)Nc3ccc4nc(N5CCN(C)CC5)cc(C)c4c3)CC2)c1	-9	35	58	-0.96	-35	-6
CN(C)c1cc[n+](CC(=O)Nc2ccc(Oc3ccccc3)cc2)cc1	-8	-22	-3	-0.61	22	-6
CCCCOC(=O)C[N+](C)(C)CCOC1CC2CCC1(C)C2(C)C (configuration not stated)	0	-36	?	-0.92	36	-5
O=C1NN(c2ccc(F)cc2)C(=O)/C1=C/c1cccs1	1	-26	101*	0.66	26	5
COc1ccc(C2CC(c3c(O)cc(C)oc3=O)=NCCS2)c(OC)c1 (configuration not stated)	-3	78*	nt	0.28	-30	-4
Cc1ccc(S(=O)(=O)N2CCC(C(=O)NNC(=O)c3ccccc3O)CC2)cc1	-9	81*	3	nt	-81	-1
N#C/C(=C\c1ccc(N2CCCCC2)o1)C(=O)Nc1cccc(Br)c1	0	99*	nt	nt	-99	3
CCOc1ccc(-c2csc(NC(=O)c3cccc(N4C(=O)CCC4=O)c3)n2)cc1	-3	90*	0	nt	-90	-2
Cc1nc(NC(=O)C(C)(C)C)sc1C(=O)Cn1cc(-c2ccc(C(C)(C)C)cc2)nn1	6	nt	nt	nt	nt	nt
